Square brackets hold non-standard residues; d marks the D form. Peptide text beside a SMILES is read from it. * marks the point of attachment. Fumaroyl(AlaGlyPheOH) = C[C@H](NC(=O)/C=C/C(=O)*)C(=O)NCC(=O)N[C@@H](Cc1ccccc1)C(=O)O; Chg = N[C@H](C(=O)O)C1CCCCC1; Dap = NC[C@H](N)C(=O)O
Assays:
[1] = target: Rhodesain (Trypanosoma brucei rhodesiense) (UniProt Q95PM0); assay: Inhibition of Trypanosoma brucei rhodesiense rhodesain after 12 hrs by fluorescence spectroscopy-based on-bead assay; set-up: concentration or dose not given beside the values; details: concentration not given here
Outline: (§1)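 Library members on resin (PEGA, theoretical loading 0.40 mmol/g; added as DMSO suspension, 0.64 mM final inhibitor) preincubated with enzyme 12 h, then Cbz-Phe-Arg-AMC 40 μM added; AMC release followed by fluorescence (ex 380/em 460 nm). Kinetics compared with inhibitor-free amino-PEGA resin.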

[2] = Inhibition of Plasmodium falciparum falcipain-2 after 12 hrs by fluorescence spectroscopy-based on-bead assay; set-up: concentration or dose not given beside the values; details: concentration not given here; outline: as §1

Chain of Rhodesain (Trypanosoma brucei rhodesiense) (Q95PM0 1-450): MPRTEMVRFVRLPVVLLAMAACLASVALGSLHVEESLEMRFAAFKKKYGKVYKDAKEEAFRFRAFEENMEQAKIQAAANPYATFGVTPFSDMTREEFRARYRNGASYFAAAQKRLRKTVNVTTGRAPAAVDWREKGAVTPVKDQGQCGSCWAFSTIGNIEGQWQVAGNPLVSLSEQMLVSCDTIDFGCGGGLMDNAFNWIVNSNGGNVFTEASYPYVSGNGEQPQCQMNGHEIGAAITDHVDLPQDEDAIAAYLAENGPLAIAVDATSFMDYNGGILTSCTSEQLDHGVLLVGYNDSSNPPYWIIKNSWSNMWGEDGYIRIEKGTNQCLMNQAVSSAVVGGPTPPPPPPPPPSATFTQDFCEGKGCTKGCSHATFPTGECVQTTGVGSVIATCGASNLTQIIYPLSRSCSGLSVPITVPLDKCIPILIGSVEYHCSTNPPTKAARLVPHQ

SMILES	inhibition [1]	inhibition [2]
CC(=O)NC[C@H](NC(=O)/C=C/C(=O)NCC(=O)NCC(=O)N[C@@H](Cc1ccccc1)C(=O)O)C(=O)N[C@@H](Cc1ccccc1)C(=O)N[C@@H](CC(C)C)C(=O)N[C@H](C(N)=O)C(C)C (HELM PEPTIDE1{[O=C(/C=C/C(=O)[*:2])NCC(=O)NCC(=O)N[C@@H](Cc1ccccc1)C(=O)O].[O=C([C@H](CN[*:3])N[*:1])[*:2]].F.L.V.[am]}|PEPTIDE2{[ac]}$PEPTIDE1,PEPTIDE2,2:R3-1:R2$$$V2.0)	51%	59%
CC(C)C[C@H](NC(=O)[C@@H](NC(=O)[C@H](Cc1ccccc1)NC(=O)/C=C/C(=O)NCC(=O)NCC(=O)N[C@@H](Cc1ccccc1)C(=O)O)C1CCCCC1)C(=O)N[C@H](C(N)=O)C(C)C (HELM PEPTIDE1{[O=C(/C=C/C(=O)[*:2])NCC(=O)NCC(=O)N[C@@H](Cc1ccccc1)C(=O)O].F.[O=C([C@@H](N[*:1])C1CCCCC1)[*:2]].L.V.[am]}$$$$V2.0)	57%	40%
CC[C@H](C)[C@H](NC(=O)[C@H](CNC(C)=O)NC(=O)/C=C/C(=O)N[C@@H](C)C(=O)NCC(=O)N[C@@H](Cc1ccccc1)C(=O)O)C(=O)N[C@H](C(=O)N[C@H](C(N)=O)C(C)C)C(C)C (HELM PEPTIDE1{[C[C@H](NC(=O)/C=C/C(=O)[*:2])C(=O)NCC(=O)N[C@@H](Cc1ccccc1)C(=O)O].[O=C([C@H](CN[*:3])N[*:1])[*:2]].I.V.V.[am]}|PEPTIDE2{[ac]}$PEPTIDE1,PEPTIDE2,2:R3-1:R2$$$V2.0)	49%	52%
CC(C)[C@H](NC(=O)[C@H](C)NC(=O)[C@@H](NC(=O)[C@H](CCC(N)=O)NC(=O)/C=C/C(=O)NCC(=O)NCC(=O)N[C@@H](Cc1ccccc1)C(=O)O)c1ccccc1)C(N)=O (HELM PEPTIDE1{[O=C(/C=C/C(=O)[*:2])NCC(=O)NCC(=O)N[C@@H](Cc1ccccc1)C(=O)O].Q.[Phg].A.V.[am]}$$$$V2.0)	17%	34%
CC(C)C[C@H](NC(=O)[C@H](Cc1ccccc1)NC(=O)[C@H](CCC(N)=O)NC(=O)/C=C/C(=O)NCC(=O)NCC(=O)N[C@@H](Cc1ccccc1)C(=O)O)C(=O)N[C@H](C(N)=O)C(C)C (HELM PEPTIDE1{[O=C(/C=C/C(=O)[*:2])NCC(=O)NCC(=O)N[C@@H](Cc1ccccc1)C(=O)O].Q.F.L.V.[am]}$$$$V2.0)	57%	62%
CC(C)C[C@H](NC(=O)[C@@H](NC(=O)[C@H](C)NC(=O)/C=C/C(=O)N[C@@H](C)C(=O)NCC(=O)N[C@@H](Cc1ccccc1)C(=O)O)c1ccccc1)C(=O)N[C@H](C(N)=O)C(C)C (HELM PEPTIDE1{[C[C@H](NC(=O)/C=C/C(=O)[*:2])C(=O)NCC(=O)N[C@@H](Cc1ccccc1)C(=O)O].A.[Phg].L.V.[am]}$$$$V2.0)	72%	55%
CC(C)[C@H](NC(=O)[C@@H](NC(=O)[C@@H](NC(=O)[C@H](C)NC(=O)/C=C/C(=O)N[C@@H](C)C(=O)NCC(=O)N[C@@H](Cc1ccccc1)C(=O)O)c1ccccc1)C(C)C)C(N)=O (HELM PEPTIDE1{[C[C@H](NC(=O)/C=C/C(=O)[*:2])C(=O)NCC(=O)N[C@@H](Cc1ccccc1)C(=O)O].A.[Phg].V.V.[am]}$$$$V2.0)	50%	38%
CC(C)[C@H](NC(=O)[C@@H](NC(=O)[C@H](Cc1ccccc1)NC(=O)[C@H](CC(N)=O)NC(=O)/C=C/C(=O)NCC(=O)NCC(=O)N[C@@H](Cc1ccccc1)C(=O)O)C(C)C)C(N)=O (HELM PEPTIDE1{[O=C(/C=C/C(=O)[*:2])NCC(=O)NCC(=O)N[C@@H](Cc1ccccc1)C(=O)O].N.F.V.V.[am]}$$$$V2.0)	28%	40%
CC(C)C[C@H](NC(=O)[C@H](Cc1ccccc1)NC(=O)[C@H](CCC(N)=O)NC(=O)/C=C/C(=O)N[C@@H](C)C(=O)NCC(=O)N[C@@H](Cc1ccccc1)C(=O)O)C(=O)N[C@H](C(N)=O)C(C)C (HELM PEPTIDE1{[C[C@H](NC(=O)/C=C/C(=O)[*:2])C(=O)NCC(=O)N[C@@H](Cc1ccccc1)C(=O)O].Q.F.L.V.[am]}$$$$V2.0)	60%	49%
CC(C)[C@H](NC(=O)[C@@H](NC(=O)[C@@H](NC(=O)[C@H](CC(N)=O)NC(=O)/C=C/C(=O)NCC(=O)NCC(=O)N[C@@H](Cc1ccccc1)C(=O)O)c1ccccc1)C(C)C)C(N)=O (HELM PEPTIDE1{[O=C(/C=C/C(=O)[*:2])NCC(=O)NCC(=O)N[C@@H](Cc1ccccc1)C(=O)O].N.[Phg].V.V.[am]}$$$$V2.0)	45%	50%
CC(=O)NC[C@H](NC(=O)/C=C/C(=O)N[C@@H](C)C(=O)NCC(=O)N[C@@H](Cc1ccccc1)C(=O)O)C(=O)N[C@@H](CC(C)C)C(=O)N[C@@H](C)C(=O)N[C@H](C(N)=O)C(C)C (HELM PEPTIDE1{[C[C@H](NC(=O)/C=C/C(=O)[*:2])C(=O)NCC(=O)N[C@@H](Cc1ccccc1)C(=O)O].[O=C([C@H](CN[*:3])N[*:1])[*:2]].L.A.V.[am]}|PEPTIDE2{[ac]}$PEPTIDE1,PEPTIDE2,2:R3-1:R2$$$V2.0)	19%	28%
CC(C)[C@H](NC(=O)[C@H](C)NC(=O)[C@H](Cc1ccccc1)NC(=O)[C@H](C)NC(=O)/C=C/C(=O)N[C@@H](C)C(=O)NCC(=O)N[C@@H](Cc1ccccc1)C(=O)O)C(N)=O (HELM PEPTIDE1{[C[C@H](NC(=O)/C=C/C(=O)[*:2])C(=O)NCC(=O)N[C@@H](Cc1ccccc1)C(=O)O].A.F.A.V.[am]}$$$$V2.0)	18%	51%
CC(C)[C@H](NC(=O)[C@@H](NC(=O)[C@@H](NC(=O)[C@H](CC(N)=O)NC(=O)/C=C/C(=O)N[C@@H](C)C(=O)NCC(=O)N[C@@H](Cc1ccccc1)C(=O)O)c1ccccc1)C(C)C)C(N)=O (HELM PEPTIDE1{[C[C@H](NC(=O)/C=C/C(=O)[*:2])C(=O)NCC(=O)N[C@@H](Cc1ccccc1)C(=O)O].N.[Phg].V.V.[am]}$$$$V2.0)	37%	51%
CC(=O)NC[C@H](NC(=O)/C=C/C(=O)N[C@@H](C)C(=O)NCC(=O)N[C@@H](Cc1ccccc1)C(=O)O)C(=O)N[C@H](C(=O)N[C@@H](CC(C)C)C(=O)N[C@H](C(N)=O)C(C)C)C1CCCCC1 ({Fumaroyl(AlaGlyPheOH)}-[Dap](Ac)[Chg]LV-NH2)	51%	56%
CC(C)C[C@H](NC(=O)[C@H](CCC(N)=O)NC(=O)/C=C/C(=O)N[C@@H](C)C(=O)NCC(=O)N[C@@H](Cc1ccccc1)C(=O)O)C(=O)N[C@@H](CC(C)C)C(=O)N[C@H](C(N)=O)C(C)C (HELM PEPTIDE1{[C[C@H](NC(=O)/C=C/C(=O)[*:2])C(=O)NCC(=O)N[C@@H](Cc1ccccc1)C(=O)O].Q.L.L.V.[am]}$$$$V2.0)	56%	55%
CC[C@H](C)[C@H](NC(=O)[C@H](CNC(C)=O)NC(=O)/C=C/C(=O)NCC(=O)NCC(=O)N[C@@H](Cc1ccccc1)C(=O)O)C(=O)N[C@@H](C)C(=O)N[C@H](C(N)=O)C(C)C (HELM PEPTIDE1{[O=C(/C=C/C(=O)[*:2])NCC(=O)NCC(=O)N[C@@H](Cc1ccccc1)C(=O)O].[O=C([C@H](CN[*:3])N[*:1])[*:2]].I.A.V.[am]}|PEPTIDE2{[ac]}$PEPTIDE1,PEPTIDE2,2:R3-1:R2$$$V2.0)	29%	29%
CC(C)[C@H](NC(=O)[C@H](C)NC(=O)[C@H](Cc1ccccc1)NC(=O)[C@H](Cc1ccccc1)NC(=O)/C=C/C(=O)NCC(=O)NCC(=O)N[C@@H](Cc1ccccc1)C(=O)O)C(N)=O (HELM PEPTIDE1{[O=C(/C=C/C(=O)[*:2])NCC(=O)NCC(=O)N[C@@H](Cc1ccccc1)C(=O)O].F.F.A.V.[am]}$$$$V2.0)	47%	43%
CC(C)[C@H](NC(=O)[C@H](C)NC(=O)[C@H](Cc1ccccc1)NC(=O)[C@H](Cc1ccccc1)NC(=O)/C=C/C(=O)N[C@@H](C)C(=O)NCC(=O)N[C@@H](Cc1ccccc1)C(=O)O)C(N)=O (HELM PEPTIDE1{[C[C@H](NC(=O)/C=C/C(=O)[*:2])C(=O)NCC(=O)N[C@@H](Cc1ccccc1)C(=O)O].F.F.A.V.[am]}$$$$V2.0)	37%	30%
CC(C)[C@H](NC(=O)[C@H](C)NC(=O)[C@H](Cc1ccccc1)NC(=O)[C@H](CCC(N)=O)NC(=O)/C=C/C(=O)N[C@@H](C)C(=O)NCC(=O)N[C@@H](Cc1ccccc1)C(=O)O)C(N)=O (HELM PEPTIDE1{[C[C@H](NC(=O)/C=C/C(=O)[*:2])C(=O)NCC(=O)N[C@@H](Cc1ccccc1)C(=O)O].Q.F.A.V.[am]}$$$$V2.0)	30%	25%
CC(C)[C@H](NC(=O)[C@H](C)NC(=O)[C@H](Cc1ccccc1)NC(=O)[C@H](C)NC(=O)/C=C/C(=O)NCC(=O)NCC(=O)N[C@@H](Cc1ccccc1)C(=O)O)C(N)=O (HELM PEPTIDE1{[O=C(/C=C/C(=O)[*:2])NCC(=O)NCC(=O)N[C@@H](Cc1ccccc1)C(=O)O].A.F.A.V.[am]}$$$$V2.0)	45%	44%
CC[C@H](C)[C@H](NC(=O)[C@H](CC(N)=O)NC(=O)/C=C/C(=O)N[C@@H](C)C(=O)NCC(=O)N[C@@H](Cc1ccccc1)C(=O)O)C(=O)N[C@@H](C)C(=O)N[C@H](C(N)=O)C(C)C (HELM PEPTIDE1{[C[C@H](NC(=O)/C=C/C(=O)[*:2])C(=O)NCC(=O)N[C@@H](Cc1ccccc1)C(=O)O].N.I.A.V.[am]}$$$$V2.0)	17%	38%
CC(C)C[C@H](NC(=O)[C@H](Cc1ccccc1)NC(=O)/C=C/C(=O)NCC(=O)NCC(=O)N[C@@H](Cc1ccccc1)C(=O)O)C(=O)N[C@H](C(=O)N[C@H](C(N)=O)C(C)C)C(C)C (HELM PEPTIDE1{[O=C(/C=C/C(=O)[*:2])NCC(=O)NCC(=O)N[C@@H](Cc1ccccc1)C(=O)O].F.L.V.V.[am]}$$$$V2.0)	58%	46%
CC(C)[C@H](NC(=O)[C@H](C)NC(=O)[C@H](Cc1ccccc1)NC(=O)[C@H](CC(N)=O)NC(=O)/C=C/C(=O)N[C@@H](C)C(=O)NCC(=O)N[C@@H](Cc1ccccc1)C(=O)O)C(N)=O (HELM PEPTIDE1{[C[C@H](NC(=O)/C=C/C(=O)[*:2])C(=O)NCC(=O)N[C@@H](Cc1ccccc1)C(=O)O].N.F.A.V.[am]}$$$$V2.0)	47%	25%
